# RGS4 pot = potentiators or activators of RGS4; actives 0.92% (n = 310,000); B-score at 10 µM; AID 463111; HEK293 M3R/inducible RGS4, carbachol calcium flux Fluo4; active compounds read low;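 active = B-score of the integrated calcium signal more than 4 SD below the library mean, with starting fluorescence not abnormally high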;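 also: negative B-score means reduced calcium response which marks RGS4 activation or potentiation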
#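 test system = HEK293 cells with stable M3R and inducible RGS4 | schedule = recording 10 s baseline at 1 Hz, 100 s post-agonist | technique = Fluo4-AM (2 µM) calcium-flux fluorescence, kinetic read | measure = Agonist-evoked peak-minus-minimum fluorescence over baseline, integrated ratio, B score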
# MrgX1 antag = antagonists of human MrgX1 receptor. actives 1.3% (n = 310,000). MRGX1-HEK293 calcium flux, Fluo-4, BAM8-22 antagonism; active compounds read low. B-score at 10 µM;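 active = calcium-response B-score plate-corrected more than 3 library SD below zero, starting fluorescence within 5 deviations, no agonist response on first addition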;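 also: peak minus trough fluorescence over baseline after final BAM8-22 challenge near maximal dose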
# Target sequence (Q96LB2 whole entry, looked up): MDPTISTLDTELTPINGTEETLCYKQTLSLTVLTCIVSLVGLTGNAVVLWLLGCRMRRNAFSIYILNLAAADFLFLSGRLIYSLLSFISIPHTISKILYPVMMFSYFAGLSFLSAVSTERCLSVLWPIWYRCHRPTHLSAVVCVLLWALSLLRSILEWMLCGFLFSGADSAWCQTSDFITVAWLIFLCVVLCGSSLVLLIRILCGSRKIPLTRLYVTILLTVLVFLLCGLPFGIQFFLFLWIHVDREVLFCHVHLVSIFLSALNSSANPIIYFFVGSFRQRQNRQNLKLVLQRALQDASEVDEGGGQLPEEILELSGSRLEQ
# Hep lipid drop = modulators of hepatic lipid droplet formation; AML12 mouse hepatocytes, oleate lipid droplets, BODIPY imaging; inhibition, % at 6.5 µM; actives 0.4% (n = 240,000);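 active = lipid droplet intensity inhibited by at least 50%, with more than 500 cells counted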
#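 Test system: AML12 hepatocytes (mouse); reagent: oleate loading, 100 µM; dosing: one dose, 6.5 µM compound; incubation: overnight exposure; signal: fluorescence imaging, 20x objective, two fields per well; read-out basis: % inhibition of corrected integrated BODIPY droplet signal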
# MrgX1 agonist = human MrgX1 receptor agonism, primary screen; Q96LB2; MrgX1-HEK293 cells, Fluo-4 calcium fluorescence, agonist mode; active compounds read high; B-score at 10 µM; actives 0.44% (n = 310,000); AID 588627;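 active = calcium response B-score plate-corrected fluorescence ratio at least 3 library SD, with starting fluorescence B-score inside 5 SD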
#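 Test system: HEK293 cells stably expressing human MrgX1 receptor; amount: 15,000 cells per well; doses: compound delivered in addition one of three; times: overnight plating before 1 h dye loading; detection: Fluo-4 NW calcium-flux fluorescence, kinetic read; read-out basis: B-scored fluorescence response ratio; controls: positive and negative controls per plate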
# MrgX1 PAM = human MrgX1 positive allosteric modulation, primary screen | actives 0.63% (n = 310,000) | AID 588675 | B-score at 10 µM | Q96LB2 | MrgX1-HEK293, Fluo-4 calcium flux, FDSS; active compounds read high;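 active = plate-corrected calcium response at least 3 library SD above typical, normal starting fluorescence, not activating the receptor alone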;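 also: compound read alongside a low EC10 to EC30 dose of BAM8-22 agonist; peak minus trough fluorescence over baseline measured at the second addition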
# RGS4 block = human RGS4 inhibition | HEK293 M3R/RGS4 inducible, Fluo-4 calcium flux; active compounds read high; triggered by carbachol at its EC20 | B-score at 10 µM | actives 0.45% (n = 310,000);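 active = B-score, a plate-corrected calcium signal, over three deviations above library mean, with baseline fluorescence within five deviations of library mean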;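 also: RGS4 expression induced by doxycycline in cells with stable M3 receptor; B-score is computed from the integrated fluorescence ratio over baseline after carbachol; higher B-score means a larger calcium signal and so more RGS4 inhibition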
# RGS4 inh valid = RGS4 inhibitor validation; shares compounds with RGS4 block; HEK293 M3R/RGS4, carbachol calcium Fluo-4 fluorescence; carbachol added at its EC20; 0 = buffer wells, 100 = carbachol control; calcium response, % at 10 µM; actives 65% (n = 1,700); AID 492999;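 active = duplicate-averaged calcium response above the buffer-only control mean plus 5 SD of those controls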;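 also: integrated fluorescence ratio F max minus min over baseline F0; higher response in RGS4-induced cells means RGS4 inhibition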
# RGS4 uninduced = checks RGS4 inhibitor effects in non-induced HEK293 M3R cells | shares compounds with RGS4 block | carbachol calcium Fluo-4; submaximal (EC20) carbachol stimulus; buffer wells 0%, carbachol control wells 100% | activity (percent), % at 10 µM | actives 20% (n = 1,900) | AID 493000; call rule not given here;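 also: RGS4 induction absent so cells express M3R without RGS4; higher means more calcium signal and flags a non-specific hit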
# RGS4 inh ctr2 = second counter-screen for RGS4 inhibitors: non-induced cells without carbachol; shares compounds with RGS4 block; HEK293 M3R/RGS4 non-induced, Fluo-4 calcium, no carbachol; normalised: buffer wells 0%, carbachol wells 100%; calcium response (agonist-mode artifact), % at 10 µM; actives 22% (n = 1,900);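 active = duplicate-averaged calcium rise in uninduced cells above buffer wells' mean plus 5 SD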
# Starred values were filed as active, the others as inactive; i = inactive; / = no result given. The list is not random: actives were taken first. Their share in the collection is about 3.8%.
SMILES,RGS4 pot,MrgX1 antag,Hep lipid drop,MrgX1 agonist,MrgX1 PAM,RGS4 block,RGS4 inh valid,RGS4 uninduced,RGS4 inh ctr2
CCOC(=O)[C@@H]1[C@H]2COc3ccccc3[C@@H]2N2C(=O)N(c3ccc(OC)cc3)C(=O)[C@]12C,i,i,/,i,i,i,i,i,7.5%*
O=C(CSc1ccc(Br)cc1)Nc1ccccc1N1CCOCC1,i,i,-13,i,i,i,/,/,/
CSc1n[nH]c(NC(C)=O)n1,i,i,/,i,i,i,/,/,/
CC(NCC(O)COC1CCC(C(C)(C)C)CC1)c1ccccc1 (stereo not drawn),i,i,-13,i,i,10*,5.0%*,i,i
COc1ccc(OC)c(S(=O)(=O)N2CCCC(C(=O)N3CCCC3)C2)c1 (stereo not drawn),i,i,2,i,i,i,i,i,i
CCC(=O)NC(c1ccccc1)c1c(OC(C)=O)ccc2ccccc12 (stereo not drawn),i,i,-22,i,i,i,/,45%*,7.0%*
CCOC(=O)c1ccc(N2C(=O)c3n[nH]c(-c4ccco4)c3C2c2cccc([N+](=O)[O-])c2)cc1 (stereo not drawn),i,i,48,i,i,6.7*,i,i,i
CCOC(=O)[C@@H]1[C@H]2COc3ccccc3[C@@H]2N2C(=O)N(c3ccc(C(F)(F)F)cc3)C(=O)[C@]12C,i,i,/,i,i,i,i,i,i
COc1ccccc1C(=O)N1CCNC(=O)C1CC(=O)Nc1cccc(C)c1 (stereo not drawn),i,i,14,i,i,5.1*,i,i,i
COc1cc(/C=C2\SC(=Nc3cccnc3)NC2=O)cc(OC)c1OC,i,i,7,i,i,i,/,/,/
COc1ccc(-c2oc(NC(=O)CCl)c(C#N)c2-c2ccc(OC)cc2)cc1,i,i,-3,i,i,11*,58%*,i,i
Cn1c(CCNC(=O)c2ccco2)nc2cc(NS(=O)(=O)c3ccccc3)ccc21,i,i,0,i,i,i,/,/,/
Cc1ccc(C(CC(=O)c2ccc(Cl)cc2)C(=O)O)cc1 (stereo not drawn),i,i,-2,i,i,i,/,/,/
CC1(C)CC(=O)C(=Cc2cn(-c3ccccc3)nc2-c2ccc(Cl)cc2)C(=O)C1,i,i,/,i,i,i,i,i,i
O=C(/C=C\NCC(=O)c1ccccc1)c1ccc2ccccc2c1,i,i,-25,i,i,6.5*,16%*,30%*,i
COc1ccc(/C=C2/C(=O)N(c3ccccc3)N=C2C)cc1Br,i,i,6,i,8.9*,24*,i,i,i
CCOC(=O)C1=C(C)N=c2s/c(=C\c3ccncc3)c(=O)n2C1c1ccc2c(c1)OCO2 (stereo not drawn),i,i,-24,i,i,4.7*,16%*,44%*,16%*
Cn1c(CCNC(=O)c2ccco2)nc2cc(NC(=O)c3ccccc3)ccc21,i,i,1,i,i,i,i,i,i
O=C(NCc1ccco1)c1nc2c(nnn2Cc2cccc(Cl)c2)c(=O)[nH]1,i,i,/,i,i,8*,22%*,i,i
COc1ccc(-c2nnc(Nc3ccc(OC)c(C(=O)N4CCCCC4)c3)c3ccccc23)cc1,i,i,21,i,i,i,/,i,i
O=C(CCSc1ccccn1)c1ccccc1,i,i,-11,i,i,5.7*,5.0%*,36%*,18%*
Cc1ccc(C2C(C=Nc3c(C)n(C)n(-c4ccccc4)c3=O)=C(c3ccccc3)Oc3ccccc32)cc1 (stereo not drawn),i,i,/,i,i,i,/,/,/
